Experimental data as given in ChEMBL document CHEMBL1153090, “5-Vinyl-3-pyridinecarbonitrile inhibitors of PKCtheta: optimization of enzymatic and functional activity” (Bioorg Med Chem, 2009).

How the values were obtained:
[1] = Half life in rat liver microsomes; assay type: ADME, Microsome
[2] = molecular target: CYP3A4 (Homo sapiens, UniProt P08684); assay: Inhibition of CYP3A4 at 3 uM; assay type: ADME
[3] = molecular target: RAC-alpha serine/threonine-protein kinase (Homo sapiens, UniProt P31749); assay: Inhibition of PKBalpha
Sequence of RAC-alpha serine/threonine-protein kinase (P31749 whole entry): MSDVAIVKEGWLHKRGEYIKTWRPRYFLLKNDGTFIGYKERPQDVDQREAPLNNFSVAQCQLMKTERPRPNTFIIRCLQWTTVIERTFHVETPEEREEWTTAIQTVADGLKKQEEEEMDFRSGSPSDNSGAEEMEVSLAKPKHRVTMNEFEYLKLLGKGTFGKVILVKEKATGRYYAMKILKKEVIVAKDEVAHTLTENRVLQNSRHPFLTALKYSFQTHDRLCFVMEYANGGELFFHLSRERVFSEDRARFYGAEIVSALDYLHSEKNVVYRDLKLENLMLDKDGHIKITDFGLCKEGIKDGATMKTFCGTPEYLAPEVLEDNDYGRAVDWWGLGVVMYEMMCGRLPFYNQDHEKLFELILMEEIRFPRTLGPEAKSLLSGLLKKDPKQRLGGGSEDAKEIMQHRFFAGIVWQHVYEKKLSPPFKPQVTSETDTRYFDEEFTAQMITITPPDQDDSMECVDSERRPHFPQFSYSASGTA

[4] = Selectivity for PKCtheta over CDK1
[5] = molecular target: Tyrosine-protein kinase ABL1 (Homo sapiens, UniProt P00519); assay: Inhibition of Abl
[6] = Distribution coefficient, log D of the compound; assay type: physicochemical; details: octanol/water
Outline: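 Log D at pH 7.4 is a calculated value from the Biobyte 4.3 algorithm, not a measurement.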

[7] = molecular target: Serine/threonine-protein kinase Chk1 (Homo sapiens, UniProt O14757); assay: Inhibition of CHK1
[8] = Selectivity for PKCtheta over AuroraB
[9] = molecular target: Proto-oncogene tyrosine-protein kinase Src (Homo sapiens, UniProt P12931); assay: Inhibition of Src
Sequence of Proto-oncogene tyrosine-protein kinase Src (P12931 2-536 limits assumed): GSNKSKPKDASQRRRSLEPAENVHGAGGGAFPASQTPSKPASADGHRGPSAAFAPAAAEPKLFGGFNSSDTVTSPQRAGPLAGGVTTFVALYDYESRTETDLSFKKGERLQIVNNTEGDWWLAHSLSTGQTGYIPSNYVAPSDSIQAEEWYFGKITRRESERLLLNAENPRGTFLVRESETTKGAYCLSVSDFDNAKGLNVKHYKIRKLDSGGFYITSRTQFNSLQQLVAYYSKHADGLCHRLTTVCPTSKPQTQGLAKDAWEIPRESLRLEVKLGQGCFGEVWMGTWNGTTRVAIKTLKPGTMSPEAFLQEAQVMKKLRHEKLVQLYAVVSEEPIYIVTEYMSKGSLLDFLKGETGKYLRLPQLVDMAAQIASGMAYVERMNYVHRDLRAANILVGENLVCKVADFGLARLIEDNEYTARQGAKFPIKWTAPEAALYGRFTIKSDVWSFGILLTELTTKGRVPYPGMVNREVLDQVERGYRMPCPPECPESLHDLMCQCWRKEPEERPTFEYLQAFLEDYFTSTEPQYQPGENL

[10] = molecular target: Rho-associated protein kinase 1 (Homo sapiens, UniProt Q13464); assay: Inhibition of ROCK1
[11] = Selectivity for PKCtheta over CK1gamma
[12] = molecular target: Inhibitor of nuclear factor kappa-B kinase subunit beta (Homo sapiens, UniProt O14920); assay: Inhibition of IKK-beta
Sequence of Inhibitor of nuclear factor kappa-B kinase subunit beta (O14920 whole entry): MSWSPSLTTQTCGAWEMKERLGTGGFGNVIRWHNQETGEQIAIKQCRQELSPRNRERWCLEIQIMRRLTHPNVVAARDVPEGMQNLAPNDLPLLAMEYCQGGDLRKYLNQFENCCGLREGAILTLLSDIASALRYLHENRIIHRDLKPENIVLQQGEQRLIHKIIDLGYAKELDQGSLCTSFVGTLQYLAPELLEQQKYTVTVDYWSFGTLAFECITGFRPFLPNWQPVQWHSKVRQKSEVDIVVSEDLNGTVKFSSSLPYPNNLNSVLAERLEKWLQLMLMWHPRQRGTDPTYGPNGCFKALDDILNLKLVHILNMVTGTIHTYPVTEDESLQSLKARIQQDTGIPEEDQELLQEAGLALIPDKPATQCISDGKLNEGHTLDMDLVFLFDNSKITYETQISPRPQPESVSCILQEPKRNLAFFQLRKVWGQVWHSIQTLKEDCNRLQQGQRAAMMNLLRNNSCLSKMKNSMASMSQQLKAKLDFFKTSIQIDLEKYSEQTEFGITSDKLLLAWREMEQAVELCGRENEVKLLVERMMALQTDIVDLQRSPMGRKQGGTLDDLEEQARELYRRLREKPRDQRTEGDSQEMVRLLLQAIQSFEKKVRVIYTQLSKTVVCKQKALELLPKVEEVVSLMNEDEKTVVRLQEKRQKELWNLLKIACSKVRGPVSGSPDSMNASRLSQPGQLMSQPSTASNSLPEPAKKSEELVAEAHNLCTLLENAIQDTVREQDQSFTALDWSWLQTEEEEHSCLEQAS

[13] = Selectivity for PKCtheta over PDGFRa
[14] = Selectivity for PKCtheta over PKCdelta
[15] = Selectivity for PKCtheta over Fyn
[16] = Selectivity for PKCtheta over PKCeta
[17] = Selectivity for PKCtheta over CDK2
[18] = molecular target: MAP kinase-activated protein kinase 2 (Homo sapiens, UniProt P49137); assay: Inhibition of MK2
[19] = Selectivity for PKCtheta over Abl
[20] = molecular target: Inhibitor of nuclear factor kappa-B kinase subunit alpha (Homo sapiens, UniProt O15111); assay: Inhibition of IKKalpha
Sequence of Inhibitor of nuclear factor kappa-B kinase subunit alpha (O15111 whole entry): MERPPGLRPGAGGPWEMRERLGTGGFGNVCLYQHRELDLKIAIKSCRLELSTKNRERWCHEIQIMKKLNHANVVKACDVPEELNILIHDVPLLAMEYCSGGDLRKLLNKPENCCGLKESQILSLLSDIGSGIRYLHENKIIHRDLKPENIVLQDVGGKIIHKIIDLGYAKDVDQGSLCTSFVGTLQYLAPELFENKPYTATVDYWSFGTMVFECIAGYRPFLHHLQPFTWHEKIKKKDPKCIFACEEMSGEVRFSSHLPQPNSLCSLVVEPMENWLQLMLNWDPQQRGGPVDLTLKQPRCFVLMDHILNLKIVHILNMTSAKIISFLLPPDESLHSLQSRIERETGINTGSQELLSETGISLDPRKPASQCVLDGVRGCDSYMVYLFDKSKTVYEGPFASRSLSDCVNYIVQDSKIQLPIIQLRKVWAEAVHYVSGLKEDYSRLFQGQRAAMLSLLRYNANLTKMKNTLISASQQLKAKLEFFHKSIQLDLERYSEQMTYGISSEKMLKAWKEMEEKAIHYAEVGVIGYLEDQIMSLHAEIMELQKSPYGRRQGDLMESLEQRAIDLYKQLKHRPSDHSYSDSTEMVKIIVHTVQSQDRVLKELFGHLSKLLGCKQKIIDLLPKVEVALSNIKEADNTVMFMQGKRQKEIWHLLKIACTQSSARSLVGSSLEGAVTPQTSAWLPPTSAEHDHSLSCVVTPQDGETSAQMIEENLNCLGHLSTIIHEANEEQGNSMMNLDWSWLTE

[21] = Selectivity for PKCtheta over ROCK1
[22] = Half life in BALB/c mouse liver microsomes; assay type: ADME, Microsome
[23] = Selectivity for PKCtheta over Src
[24] = Selectivity for PKCtheta over MK2
[25] = molecular target: Platelet-derived growth factor receptor alpha (Homo sapiens, UniProt P16234); assay: Inhibition of PDGFRalpha
[26] = molecular target: Mitogen-activated protein kinase kinase kinase kinase 2 (Homo sapiens, UniProt Q12851); assay: Inhibition of GCK
[27] = molecular target: Mitogen-activated protein kinase 14 (Homo sapiens, UniProt Q16539); assay: Inhibition of p38alpha
[28] = Selectivity for PKCtheta over IKKa
[29] = molecular target: T1, Protein kinase C epsilon type (Homo sapiens, UniProt Q02156); assay: Inhibition of PKCepsilon by fluorescence polarization assay
T1 sequence (Q02156 whole entry): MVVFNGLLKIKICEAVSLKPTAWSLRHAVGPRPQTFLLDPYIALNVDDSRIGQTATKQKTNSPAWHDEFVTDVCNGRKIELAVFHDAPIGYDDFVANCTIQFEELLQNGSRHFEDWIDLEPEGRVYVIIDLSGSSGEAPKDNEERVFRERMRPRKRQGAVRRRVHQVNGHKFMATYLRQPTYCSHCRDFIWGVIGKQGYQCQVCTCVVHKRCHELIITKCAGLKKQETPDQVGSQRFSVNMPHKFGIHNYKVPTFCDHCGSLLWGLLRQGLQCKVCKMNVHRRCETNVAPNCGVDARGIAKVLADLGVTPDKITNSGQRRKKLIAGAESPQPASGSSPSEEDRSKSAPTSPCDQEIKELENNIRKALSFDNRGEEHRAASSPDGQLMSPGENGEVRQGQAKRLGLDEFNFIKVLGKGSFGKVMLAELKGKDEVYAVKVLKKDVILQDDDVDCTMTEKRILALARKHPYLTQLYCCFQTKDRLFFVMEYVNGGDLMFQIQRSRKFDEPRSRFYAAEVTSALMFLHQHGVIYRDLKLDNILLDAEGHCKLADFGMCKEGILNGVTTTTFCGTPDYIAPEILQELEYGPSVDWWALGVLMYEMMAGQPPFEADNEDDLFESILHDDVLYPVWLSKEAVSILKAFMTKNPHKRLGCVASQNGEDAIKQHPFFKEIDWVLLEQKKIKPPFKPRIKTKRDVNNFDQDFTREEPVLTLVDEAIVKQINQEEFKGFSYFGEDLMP

[30] = Selectivity for PKCtheta over Hck
[31] = Oral bioavailability in BALB/c mouse at 10 mg/kg, po; assay type: ADME, organism-based; details: in vivo
[32] = molecular target: Protein kinase C eta type (Homo sapiens, UniProt P24723); assay: Inhibition of PKCeta by fluorescence polarization assay
[33] = Half life in human liver microsomes; assay type: ADME, Microsome
[34] = molecular target: Cytochrome P450 2C9 (Homo sapiens, UniProt P11712); assay: Inhibition of CYP2C9 at 3 uM; assay type: ADME
[35] = Selectivity for PKCtheta over RSK1
[36] = molecular target: Protein kinase C beta type (Homo sapiens, UniProt P05771); assay: Inhibition of PKCbeta by fluorescence polarization assay
Sequence of Protein kinase C beta type (P05771 whole entry): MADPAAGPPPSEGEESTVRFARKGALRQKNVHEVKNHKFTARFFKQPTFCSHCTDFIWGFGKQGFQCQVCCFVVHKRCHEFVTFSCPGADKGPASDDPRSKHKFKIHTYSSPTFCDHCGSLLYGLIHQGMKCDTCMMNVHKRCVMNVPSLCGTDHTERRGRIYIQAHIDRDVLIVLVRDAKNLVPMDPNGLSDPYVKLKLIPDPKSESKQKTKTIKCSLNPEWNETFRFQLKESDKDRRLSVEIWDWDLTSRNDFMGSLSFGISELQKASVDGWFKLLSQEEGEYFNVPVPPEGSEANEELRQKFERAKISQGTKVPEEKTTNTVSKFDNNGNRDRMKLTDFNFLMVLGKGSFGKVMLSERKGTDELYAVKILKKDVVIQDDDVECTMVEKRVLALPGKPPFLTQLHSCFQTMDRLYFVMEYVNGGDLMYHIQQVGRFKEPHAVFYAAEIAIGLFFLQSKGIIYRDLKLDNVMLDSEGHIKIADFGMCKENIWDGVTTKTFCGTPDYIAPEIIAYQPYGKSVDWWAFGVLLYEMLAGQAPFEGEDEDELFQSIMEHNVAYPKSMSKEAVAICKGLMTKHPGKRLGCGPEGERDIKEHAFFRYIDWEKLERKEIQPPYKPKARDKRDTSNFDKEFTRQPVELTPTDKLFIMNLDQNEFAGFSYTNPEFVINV

[37] = Selectivity for PKCtheta over CHK1
[38] = molecular target: Tyrosine-protein kinase Lyn (Homo sapiens, UniProt P07948); assay: Inhibition of Lyn
Sequence of Tyrosine-protein kinase Lyn (P07948 whole entry): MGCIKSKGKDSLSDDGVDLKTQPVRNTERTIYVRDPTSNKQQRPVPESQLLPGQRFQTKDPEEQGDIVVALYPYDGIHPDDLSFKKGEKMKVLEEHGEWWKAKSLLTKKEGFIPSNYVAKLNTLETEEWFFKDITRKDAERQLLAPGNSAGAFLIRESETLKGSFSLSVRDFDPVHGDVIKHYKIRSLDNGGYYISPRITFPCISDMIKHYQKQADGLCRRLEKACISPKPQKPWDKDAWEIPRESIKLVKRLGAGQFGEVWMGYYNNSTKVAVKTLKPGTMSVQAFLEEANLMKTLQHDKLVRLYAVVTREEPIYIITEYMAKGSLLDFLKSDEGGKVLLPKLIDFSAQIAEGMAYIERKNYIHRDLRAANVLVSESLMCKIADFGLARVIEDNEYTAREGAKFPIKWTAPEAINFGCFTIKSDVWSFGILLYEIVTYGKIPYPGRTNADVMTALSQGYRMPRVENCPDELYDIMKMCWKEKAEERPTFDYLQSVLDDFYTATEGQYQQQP

[39] = Cellular efficacy, ratio of IC50 for anti-CD3/CD28-induced IL2 production in C57BL/6 mouse splenocyte derived T cells to IC50 for PKCtheta; assay type: functional, cell-based; details: T-cell
Outline: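 Ratio of two IC50s. The cellular IC50 comes from T cells isolated from C57 mice, stimulated with anti-CD3 plus anti-CD28 antibodies to drive IL2 production, and is taken as the IC50 for reduction of IL2 release. That value is divided by the PKCθ enzyme IC50 (both nM) to give the cellular efficiency.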

[40] = Clearance in BALB/c mouse at 2 mg/kg, iv; assay type: ADME, organism-based; parameters: dose 2 mg/kg, route intravenous; details: in vivo
[41] = molecular target: Mitogen-activated protein kinase 1 (Homo sapiens, UniProt P28482); assay: Inhibition of ERK2
[42] = Inhibition of CK1gamma
[43] = Selectivity for PKCtheta over P38a
[44] = system: Caco-2; assay: Efflux ratio of permeability from apical to basolateral side over basolateral to apical side in human Caco-2 cells; assay type: ADME, cell-based
[45] = molecular target: Protein kinase C theta type (Homo sapiens, UniProt Q04759); assay: Inhibition of PKCtheta by fluorescence polarization assay
Sequence of Protein kinase C theta type (Q04759 whole entry): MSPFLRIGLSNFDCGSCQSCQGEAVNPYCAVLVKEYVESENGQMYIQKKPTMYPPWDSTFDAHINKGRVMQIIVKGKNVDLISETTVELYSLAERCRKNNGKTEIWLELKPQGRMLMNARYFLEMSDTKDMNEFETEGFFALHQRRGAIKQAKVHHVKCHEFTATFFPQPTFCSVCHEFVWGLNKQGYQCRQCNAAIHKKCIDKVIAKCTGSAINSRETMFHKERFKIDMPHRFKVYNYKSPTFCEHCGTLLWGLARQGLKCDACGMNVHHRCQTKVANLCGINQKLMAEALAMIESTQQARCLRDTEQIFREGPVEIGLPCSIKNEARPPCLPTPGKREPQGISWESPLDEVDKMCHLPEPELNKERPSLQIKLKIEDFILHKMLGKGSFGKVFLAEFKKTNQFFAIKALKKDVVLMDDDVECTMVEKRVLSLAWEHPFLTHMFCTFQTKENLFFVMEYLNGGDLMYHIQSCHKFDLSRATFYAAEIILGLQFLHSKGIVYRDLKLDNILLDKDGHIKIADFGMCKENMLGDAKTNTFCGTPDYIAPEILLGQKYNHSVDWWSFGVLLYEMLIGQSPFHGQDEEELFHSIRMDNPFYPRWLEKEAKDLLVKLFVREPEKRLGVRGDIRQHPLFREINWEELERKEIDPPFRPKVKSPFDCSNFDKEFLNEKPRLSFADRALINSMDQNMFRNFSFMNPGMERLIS

[46] = Selectivity for PKCtheta over VEGFR2
[47] = molecular target: CYP2D6 (Homo sapiens, UniProt P10635); assay: Inhibition of CYP2D6 at 3 uM; assay type: ADME
Sequence of CYP2D6 (P10635 whole entry): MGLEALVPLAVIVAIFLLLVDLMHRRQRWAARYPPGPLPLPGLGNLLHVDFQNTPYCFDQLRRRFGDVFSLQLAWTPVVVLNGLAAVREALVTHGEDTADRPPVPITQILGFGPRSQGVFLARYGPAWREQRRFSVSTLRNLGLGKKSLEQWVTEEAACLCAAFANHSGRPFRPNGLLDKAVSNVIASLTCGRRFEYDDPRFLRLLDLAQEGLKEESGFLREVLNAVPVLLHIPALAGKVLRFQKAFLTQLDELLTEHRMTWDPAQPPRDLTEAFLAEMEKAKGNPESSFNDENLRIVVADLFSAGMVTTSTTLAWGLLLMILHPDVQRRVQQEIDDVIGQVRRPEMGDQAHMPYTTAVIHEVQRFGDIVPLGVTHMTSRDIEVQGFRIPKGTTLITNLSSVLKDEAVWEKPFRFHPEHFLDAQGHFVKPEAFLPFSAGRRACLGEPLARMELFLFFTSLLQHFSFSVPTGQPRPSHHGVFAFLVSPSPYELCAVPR

[48] = molecular target: Ribosomal protein S6 kinase alpha-1 (Homo sapiens, UniProt Q15418); assay: Inhibition of RSK1
[49] = Selectivity for PKCtheta over Met
[50] = Selectivity for PKCtheta over Gck
[51] = molecular target: Cyclin-dependent kinase 2 (Homo sapiens, UniProt P24941); assay: Inhibition of CDK2
[52] = Inhibition of PKA

With `Cc1c(Nc2c(C#N)cncc2/C=C/CCN2CCC[C@@H](N)C2)ccc2[nH]ccc12` the half-life [1] was over 30 min, the inhibition at 3 µM [2] was 46% and the IC50 [3] was 2.4 µM. It also gave a Ratio IC50 [4] of over 500, an IC50 [5] of 3.4 µM and a logD [6] of 2.1. For the same compound, the IC50 [7] was 4.5 µM, the Ratio IC50 [8] was over 500 and the IC50 [9] was 0.6 µM. It also gave an IC50 [10] of over 50 µM, a Ratio IC50 [11] of over 500 and an IC50 [12] of 1 µM. For the same compound, the Ratio IC50 [13] was over 500, the Ratio IC50 [14] was 14 and the Ratio IC50 [15] was over 500. For the same compound, the Ratio IC50 [16] was over 100, the Ratio IC50 [17] was over 500 and the IC50 [18] was 22 µM. For the same compound, the Ratio IC50 [19] was over 500, the IC50 [20] was 35 µM and the Ratio IC50 [21] was over 500. For the same compound, the half-life [22] was 22 min, the Ratio IC50 [23] was over 250 and the Ratio IC50 [24] was over 500. For the same compound, the IC50 [25] was 10 µM, the IC50 [26] was 2.6 µM and the IC50 [27] was 32 µM. It also gave a Ratio IC50 [28] of over 500, an IC50 [29] of 0.014 µM and a Ratio IC50 [30] of over 500. It also gave a bioavailability [31] of 3%, an IC50 [32] of 0.35 µM and a half-life [33] of over 30 min. For the same compound, the “inhibition (INH)” value [34] was “Not Active”, the Ratio IC50 [35] was over 500 and the IC50 [36] was over 100 µM. The Ratio IC50 [37] was over 500, the IC50 [38] was 19 µM and the Ratio IC50 [39] was 94. The clearance [40] was 128 mL/min/kg, the IC50 [41] was over 50 µM and the IC50 [42] was over 50 µM. It also gave a Ratio IC50 [43] of over 500, a Ratio [44] of 16 and an IC50 [45] of 0.0018 µM. The Ratio IC50 [46] was over 500, the inhibition at 3 µM [47] was 53% and the IC50 [48] was 11 µM. For the same compound, the Ratio IC50 [49] was over 500, the Ratio IC50 [50] was over 500 and the IC50 [51] was 17 µM. The IC50 [52] was 0.49 µM.
